Reference: article PMC3275116 (Clinics, 2012)
Read-outs that look alike come from different tables or passages of the source.

Key:
[1] = system: PC-3 cells; settings: cited from earlier work
[2] = cited from earlier work
[3] = system: DU-145 prostate cells; settings: cited from earlier work
[4] = system: PC-3 tumors; assay type: in vivo; settings: PC-3 tumor-bearing mice
[5] = system: PC-3 human prostate carcinoma cells; experiment: In vitro cell binding assay with increasing cold conjugate; assay type: cell-based; settings: 120 min
In short: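 PC3 androgen-independent cells were grown in RPMI 1640 with 10% (v/v) fetal calf serum at 37°C, 5% CO2, harvested near confluency by trypsinization, and seeded at 10^6 cells/well 24 h before assay. Wells received 90 pM 99mTc-labeled peptide with increasing cold conjugate (1 nM to 18 nM) and were incubated 120 min. Cell-associated radioactivity was gamma-counted.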

[6] = system: PC-3 tumors; experiment: Biodistribution in Nude mice bearing PC-3 tumors; assay type: in vivo; settings: for Blood uptake / Bone uptake / Heart uptake / Lung uptake / Muscle uptake / Spleen uptake / Stomach uptake / Tumor uptake: mean ± SD n = 6
In short: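 Athymic male nude mice (16 - 20 g) received 5.0×10^6 PC3 cells subcutaneously in the upper back; tumors grew 2–3 weeks to about 1 cm diameter. 99mTc-labeled conjugate was given by tail vein and biodistribution evaluated at 30 and 90 min post-injection; blocking groups were coinjected with excess cold conjugate. Organs were excised, weighed and gamma-counted; %ID/g was computed against injected-dose activity; mean ± SD, n = 6.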

[7] = Determination of log P values; assay type: physicochemical; settings: n-octanol/water 3 mL:3 mL, 100 µL radiotracer, gamma counter, triplicate samples
In short: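 Radiotracer (100 µL; 99mTc labeling by stannous-tartrate exchange at 100°C, 20 min) was added to equal volumes (3 mL each) of n-octanol and water, stirred vigorously and centrifuged. Triplicate samples from each phase were gamma-counted to give the partition ratio and log P.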

[8] = Biodistribution in healthy Swiss mice; assay type: in vivo; settings: i.v. 0.1 mL/18.5 MBq, mean ± SD n = 6
In short: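 Male Swiss albino mice (20 - 25 g) received 99mTc-labeled conjugate by tail vein (0.1 mL/18.5 MBq). Six mice per time point were killed by cervical dislocation at 5, 30, 90 and 240 min. Organs were excised, weighed and counted on a NaI(Tl) gamma counter; stomach and intestine were counted after removing luminal contents. %ID/g was calculated using injected-dose activity as standard; mean ± SD.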

FRPNRAQDYNTN [DUP-1]
binding to PC-3 cells [1]: high affinity
serum stability [2]: serum-instable
binding to DU-145 prostate cells [3]: high affinity

FRPNRAQDYNTNK-SAMA-G-G-G-Ahx-NH2 [99mTc-SAMA-G3-Ahx-DUP-1]
cold conjugate-blocked tumor uptake ([4]; 30 min post-injection): 82%
cold conjugate-blocked tumor uptake ([4]; 90 min post-injection): 83%
Radioactivity associated with PC3 tumor cells (binding) ([5]; 90 pM 99mTc-labeled peptide, no cold peptide, 37°C): ~1.97%
decrease of binding with cold peptide ([5]; cold conjugate increased 0 to 18 nM, 90 pM tracer): 63%
Uptake ratio Tumor/blood ([6]; 30 min post-injection): 1.23
Uptake ratio Tumor/muscle ([6]; 30 min post-injection): 3.15
Blood uptake ([6]; 30 min post-injection): 0.69±0.14 %ID/g
Bone uptake ([6]; 30 min post-injection): 0.31±0.08 %ID/g
Heart uptake ([6]; 30 min post-injection): 0.41±0.02 %ID/g
Lung uptake ([6]; 30 min post-injection): 1.24±0.43 %ID/g
Muscle uptake ([6]; 30 min post-injection): 0.27±0.27 %ID/g
Spleen uptake ([6]; 30 min post-injection): 0.56±0.13 %ID/g
Stomach uptake ([6]; 30 min post-injection): 1.05±0.07 %ID/g
Tumor uptake ([6]; 30 min post-injection): 0.85±0.19 %ID/g
Uptake ratio Tumor/blood ([6]; 90 min post-injection): 1.78
Uptake ratio Tumor/muscle ([6]; 90 min post-injection): 1.32
Blood uptake ([6]; 90 min post-injection): 0.23±0.06 %ID/g
Bone uptake ([6]; 90 min post-injection): 0.30±0.05 %ID/g
Heart uptake ([6]; 90 min post-injection): 0.10±0.10 %ID/g
Lung uptake ([6]; 90 min post-injection): 0.34±0.27 %ID/g
Muscle uptake ([6]; 90 min post-injection): 0.31±0.11 %ID/g
Spleen uptake ([6]; 90 min post-injection): 0.54±0.19 %ID/g
Stomach uptake ([6]; 90 min post-injection): 0.72±0.27 %ID/g
Tumor uptake ([6]; 90 min post-injection): 0.41±0.11 %ID/g
partition ratio [7]: 0.00389
Blood uptake ([8]; 5 min): 1.21±0.02 %ID/g
Bone uptake ([8]; 5 min): 0.84±0.17 %ID/g
Heart uptake ([8]; 5 min): 0.82±0.14 %ID/g
Kidney uptake ([8]; 5 min): 22.62±2.03 %ID/g
Liver uptake ([8]; 5 min): 12.31±2.19 %ID/g
Lung uptake ([8]; 5 min): 1.48±0.23 %ID/g
Muscle uptake ([8]; 5 min): 0.77±0.06 %ID/g
Pancreas uptake ([8]; 5 min): 1.44±0.33 %ID/g
Spleen uptake ([8]; 5 min): 1.37±0.18 %ID/g
Blood uptake ([8]; 30 min): 0.43±0.06 %ID/g
Bone uptake ([8]; 30 min): 0.20±0.01 %ID/g
Heart uptake ([8]; 30 min): 0.24±0.07 %ID/g
Kidney uptake ([8]; 30 min): 21.06±0.41 %ID/g
Liver uptake ([8]; 30 min): 8.58±1.75 %ID/g
Lung uptake ([8]; 30 min): 0.73±0.16 %ID/g
Muscle uptake ([8]; 30 min): 0.14±0.04 %ID/g
Pancreas uptake ([8]; 30 min): 0.18±0.11 %ID/g
Spleen uptake ([8]; 30 min): 0.28±0.07 %ID/g
Blood uptake ([8]; 90 min): 0.08±0.01 %ID/g
Bone uptake ([8]; 90 min): 0.05±0.02 %ID/g
Heart uptake ([8]; 90 min): 0.04±0.01 %ID/g
Kidney uptake ([8]; 90 min): 7.28±2.07 %ID/g
Liver uptake ([8]; 90 min): 1.57±0.57 %ID/g
Lung uptake ([8]; 90 min): 0.15±0.037 %ID/g
Muscle uptake ([8]; 90 min): 0.51±0.01 %ID/g
Pancreas uptake ([8]; 90 min): 0.05±0.01 %ID/g
Spleen uptake ([8]; 90 min): 0.09±0.03 %ID/g
Blood uptake ([8]; 240 min): 0.05±0.01 %ID/g
Bone uptake ([8]; 240 min): 0.05±0.01 %ID/g
Heart uptake ([8]; 240 min): 0.03±0.02 %ID/g
Kidney uptake ([8]; 240 min): 3.22±0.43 %ID/g
Liver uptake ([8]; 240 min): 1.53±0.64 %ID/g
Lung uptake ([8]; 240 min): 0.13±0.07 %ID/g
Muscle uptake ([8]; 240 min): 0.17±0.07 %ID/g
Pancreas uptake ([8]; 240 min): 0.04±0.01 %ID/g
Spleen uptake ([8]; 240 min): 0.07±0.02 %ID/g
